Reference: ChEMBL document CHEMBL1138547, “Synthesis, biological evaluation and 2D-QSAR analysis of benzoxazoles as antimicrobial agents” (2009)
≈ marks a conversion by molar mass, not a printed value.

Tests used:
Type in all cases: functional
[1] = system: Klebsiella pneumoniae; assay: Antimicrobial activity against Klebsiella pneumoniae RSHM 574 after 24 hrs; details: RSHM 574, 24 h
How it was run: (§1)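 MIC by twofold serial dilution in Mueller-Hinton broth (MHB); MHB also used to dilute the bacterial suspension. Wells held 10^3 cfu/ml bacteria after inoculation. Controls: 80% DMSO, 20% EtOH, methanol, DMSO, PBS, organism alone and medium alone. Triplicate in each run. MIC taken as the lowest concentration completely inhibiting macroscopic growth.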

[2] = system: Klebsiella pneumoniae; assay: Antimicrobial activity against multidrug-resistant Klebsiella pneumoniae after 24 hrs
How it was run: (§2)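 Twofold serial broth dilution in Mueller-Hinton broth. MHB was used both to dilute the bacterial suspension and for the twofold compound dilutions, giving 10^3 cfu/ml bacteria per well after inoculation. Solvent, medium and organism-only wells served as controls. Each organism was run in triplicate.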

[3] = system: Escherichia coli; assay: Antimicrobial activity against Escherichia coli ATCC 25922 after 24 hrs; details: ATCC 25922, 24 h; how it was run: as §1
[4] = system: Escherichia coli; assay: Antimicrobial activity against multidrug-resistant Escherichia coli after 24 hrs; how it was run: as §2
[5] = system: Pseudomonas aeruginosa; assay: Antimicrobial activity against Pseudomonas aeruginosa ATCC […] after 24 hrs; how it was run: as §1
[6] = system: Bacillus subtilis; assay: Antimicrobial activity against Bacillus subtilis ATCC 6633 after 24 hrs; details: for MIC: Bacillus subtilis, ATCC 6633, 24 h; how it was run: as §1
[7] = system: Bacillus subtilis; assay: Antimicrobial activity against ceftriazone-resistant Bacillus subtilis after 24 hrs; how it was run: as §2
[8] = system: Staphylococcus aureus; assay: Antimicrobial activity against Staphylococcus aureus ATCC 25923 after 24 hrs; details: ATCC 25923, 24 h; how it was run: as §2
[9] = system: Staphylococcus aureus; assay: Antimicrobial activity against multidrug-resistant Staphylococcus aureus after 24 hrs; how it was run: as §2
[10] = system: Candida albicans; assay: Antimicrobial activity against Candida albicans ATCC 10231 after 24 to 48 hrs
How it was run: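 Twofold serial dilution following CLSI M27-A. Yeast suspension made at 10^4 cfu/ml by diluting a fresh culture at McFarland 0.5 (10^6 cfu/ml). Inoculated into the diluted compound, incubated at 35 °C in a humid chamber, read after 48 h. Triplicate in each run. MIC is the lowest concentration completely inhibiting macroscopic growth.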

[11] = system: Candida albicans; assay: Antimicrobial activity against multidrug-resistant Candida albicans isolates after 24 to 48 hrs
How it was run: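 Yeast broth microdilution following CLSI M27-A, with Sabouraud dextrose medium noted for antifungal assays. Fresh cultures at McFarland 0.5 (10^6 cfu/ml) were diluted to 10^4 cfu/ml and inoculated into twofold compound dilutions. Trays were incubated at 35 °C in a humid chamber and read at 48 h, in triplicate. MIC was the lowest concentration giving complete macroscopic growth inhibition.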

| Compound | MIC [1] | MIC [2] | MIC [3] | MIC [4] | MIC [5] | log(1/C) [6] | MIC [6] | MIC [7] | MIC [8] | MIC [9] | MIC [10] | MIC [11] |
| --- | --- | --- | --- | --- | --- | --- | --- | --- | --- | --- | --- | --- |
| O=[N+]([O-])c1ccc2oc(-c3ccccc3)nc2c1 | 50 µg/mL (≈ 208 µM) | 100 µg/mL (≈ 416 µM) | 50 µg/mL (≈ 208 µM) | 50 µg/mL (≈ 208 µM) | 25 µg/mL (≈ 104 µM) | 4.284 | 12.5 µg/mL (≈ 52 µM) | 25 µg/mL (≈ 104 µM) | 200 µg/mL (≈ 833 µM) | 400 µg/mL (≈ 1670 µM) | 100 µg/mL (≈ 416 µM) | 50 µg/mL (≈ 208 µM) |
| Cc1ccc(Cc2nc3cc(N)ccc3o2)cc1 | 50 µg/mL (≈ 210 µM) | 100 µg/mL (≈ 420 µM) | 50 µg/mL (≈ 210 µM) | 50 µg/mL (≈ 210 µM) | 50 µg/mL (≈ 210 µM) | 4.28 | 12.5 µg/mL (≈ 52.5 µM) | 25 µg/mL (≈ 105 µM) | 100 µg/mL (≈ 420 µM) | 100 µg/mL (≈ 420 µM) | 100 µg/mL (≈ 420 µM) | 50 µg/mL (≈ 210 µM) |
| O=[N+]([O-])c1ccc2nc(-c3ccccc3)oc2c1 | 50 µg/mL (≈ 208 µM) | 100 µg/mL (≈ 416 µM) | 50 µg/mL (≈ 208 µM) | 25 µg/mL (≈ 104 µM) | 50 µg/mL (≈ 208 µM) | 3.983 | 25 µg/mL (≈ 104 µM) | 25 µg/mL (≈ 104 µM) | 200 µg/mL (≈ 833 µM) | 100 µg/mL (≈ 416 µM) | 100 µg/mL (≈ 416 µM) | 50 µg/mL (≈ 208 µM) |
| Nc1ccc2oc(Cc3ccc(F)cc3)nc2c1 | 50 µg/mL (≈ 206 µM) | 100 µg/mL (≈ 413 µM) | 50 µg/mL (≈ 206 µM) | 25 µg/mL (≈ 103 µM) | 50 µg/mL (≈ 206 µM) | 3.685 | 50 µg/mL (≈ 206 µM) | 50 µg/mL (≈ 206 µM) | 200 µg/mL (≈ 826 µM) | 100 µg/mL (≈ 413 µM) | 100 µg/mL (≈ 413 µM) | 50 µg/mL (≈ 206 µM) |
| CC(C)(C)c1ccc(-c2nc3ccc([N+](=O)[O-])cc3o2)cc1 | 50 µg/mL (≈ 169 µM) | 100 µg/mL (≈ 337 µM) | 50 µg/mL (≈ 169 µM) | 100 µg/mL (≈ 337 µM) | 50 µg/mL (≈ 169 µM) | 3.773 | 50 µg/mL (≈ 169 µM) | 100 µg/mL (≈ 337 µM) | 100 µg/mL (≈ 337 µM) | 100 µg/mL (≈ 337 µM) | 50 µg/mL (≈ 169 µM) | 100 µg/mL (≈ 337 µM) |
| O=[N+]([O-])c1ccc2nc(Cc3ccc(Cl)cc3)oc2c1 | 50 µg/mL (≈ 173 µM) | 100 µg/mL (≈ 346 µM) | 50 µg/mL (≈ 173 µM) | 100 µg/mL (≈ 346 µM) | 25 µg/mL (≈ 86.6 µM) | 4.364 | 12.5 µg/mL (≈ 43.3 µM) | 25 µg/mL (≈ 86.6 µM) | 200 µg/mL (≈ 693 µM) | 100 µg/mL (≈ 346 µM) | 100 µg/mL (≈ 346 µM) | 50 µg/mL (≈ 173 µM) |
| O=[N+]([O-])c1ccc2oc(-c3ccc(F)cc3)nc2c1 | 50 µg/mL (≈ 194 µM) | 100 µg/mL (≈ 387 µM) | 50 µg/mL (≈ 194 µM) | 100 µg/mL (≈ 387 µM) | 50 µg/mL (≈ 194 µM) | 3.713 | 50 µg/mL (≈ 194 µM) | 25 µg/mL (≈ 96.8 µM) | 100 µg/mL (≈ 387 µM) | 100 µg/mL (≈ 387 µM) | 50 µg/mL (≈ 194 µM) | 100 µg/mL (≈ 387 µM) |
| O=[N+]([O-])c1ccc2oc(Cc3ccc(F)cc3)nc2c1 | 50 µg/mL (≈ 184 µM) | 100 µg/mL (≈ 367 µM) | 50 µg/mL (≈ 184 µM) | 50 µg/mL (≈ 184 µM) | 25 µg/mL (≈ 91.8 µM) | 4.338 | 12.5 µg/mL (≈ 45.9 µM) | 50 µg/mL (≈ 184 µM) | 100 µg/mL (≈ 367 µM) | 100 µg/mL (≈ 367 µM) | 100 µg/mL (≈ 367 µM) | 50 µg/mL (≈ 184 µM) |
| O=[N+]([O-])c1ccc2nc(Cc3ccc(Br)cc3)oc2c1 | 50 µg/mL (≈ 150 µM) | 100 µg/mL (≈ 300 µM) | 50 µg/mL (≈ 150 µM) | 100 µg/mL (≈ 300 µM) | 25 µg/mL (≈ 75 µM) | 4.125 | 25 µg/mL (≈ 75 µM) | 25 µg/mL (≈ 75 µM) | 100 µg/mL (≈ 300 µM) | 100 µg/mL (≈ 300 µM) | 50 µg/mL (≈ 150 µM) | 100 µg/mL (≈ 300 µM) |
| CC(C)(C)c1ccc(-c2nc3ccc(N)cc3o2)cc1 | 50 µg/mL (≈ 188 µM) | 100 µg/mL (≈ 375 µM) | 50 µg/mL (≈ 188 µM) | 100 µg/mL (≈ 375 µM) | 25 µg/mL (≈ 93.9 µM) | 4.027 | 25 µg/mL (≈ 93.9 µM) | 25 µg/mL (≈ 93.9 µM) | 100 µg/mL (≈ 375 µM) | 100 µg/mL (≈ 375 µM) | 50 µg/mL (≈ 188 µM) | 50 µg/mL (≈ 188 µM) |
